Assays:
[1] = biological target: Serine/threonine-protein kinase haspin (Homo sapiens) (UniProt Q8TF76); assay: Binding affinity to wild-type human partial length HASPIN (I452 to K798 residues) expressed in mammalian expression system assessed as residual binding level at 1 uM by Kinomescan method relative to control
[2] = biological target: Tyrosine-protein kinase receptor Tie-1 (Homo sapiens) (UniProt P35590); assay: Binding affinity to wild-type human partial length TIE1 (T819 to A1138 residues) expressed in bacterial expression system assessed as residual binding level at 1 uM by Kinomescan method relative to control
Procedure, shortened: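 Active site-directed competition binding panel (KinomeScan, 468 kinases). Test compound at 1 μM. Read-out is kinase binding remaining versus DMSO control, expressed as percent of control. Scores above 35% are treated as weak binding.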

[3] = test system: Tyrosine-protein kinase ABL1 (Homo sapiens), P00519 [Q252H]; assay: Binding affinity to human phosphorylated ABL1 Q252H mutant expressed in mammalian expression system assessed as residual binding level at 1 uM by Kinomescan method relative to control
Procedure, shortened: (§1)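 Active-site-directed KinomeScan competition binding panel covering 468 kinases, compound tested at 1 μM. Each readout is the kinase signal remaining with compound, expressed as a percentage of the DMSO control. […]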

[4] = test system: Epidermal growth factor receptor (Homo sapiens), P00533 [UNDEFINED MUTATION]; assay: Binding affinity to human partial length EGFR L747-T751del/Sins mutant expressed in bacterial expression system assessed as residual binding level at 1 uM by Kinomescan method relative to control
Procedure, shortened: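 KinomeScan active site-directed competition binding panel (468 kinases), compound tested at 1 μM. Result expressed as remaining kinase signal versus DMSO control (percent of control).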

[5] = biological target: Protein-tyrosine kinase 6 (Homo sapiens) (UniProt Q13882); assay: Binding affinity to wild-type human partial length BRK (L166 to T451 residues) expressed in bacterial expression system assessed as residual binding level at 1 uM by Kinomescan method relative to control
[6] = biological target: Serine/threonine-protein kinase MRCK alpha (Homo sapiens) (UniProt Q5VT25); assay: Binding affinity to wild-type human partial length MRCKA (L57 to V418 residues) expressed in bacterial expression system assessed as residual binding level at 1 uM by Kinomescan method relative to control
[7] = biological target: Interferon-induced, double-stranded RNA-activated protein kinase (Homo sapiens) (UniProt P19525); assay: Binding affinity to wild-type human partial length PRKR (F247 to C551 residues) expressed in bacterial expression system assessed as residual binding level at 1 uM by Kinomescan method relative to control
[8] = biological target: Serine/threonine-protein kinase 32A (Homo sapiens) (UniProt Q8WU08); assay: Binding affinity to wild-type human full length YANK1 (M1 to L396 residues) expressed in mammalian expression system assessed as residual binding level at 1 uM by Kinomescan method relative to control
[9] = biological target: Eukaryotic translation initiation factor 2-alpha kinase 1 (Homo sapiens) (UniProt Q9BQI3); assay: Binding affinity to wild-type human partial length EIF2AK1 (Q147 to E603 residues) expressed in mammalian expression system assessed as residual binding level at 1 uM by Kinomescan method relative to control
[10] = biological target: Protein kinase C eta type (Homo sapiens) (UniProt P24723); assay: Binding affinity to wild-type human partial length PRKCH (S324 to P683 residues) expressed in bacterial expression system assessed as residual binding level at 1 uM by Kinomescan method relative to control
[11] = biological target: RAF proto-oncogene serine/threonine-protein kinase (Homo sapiens) (UniProt P04049); assay: Binding affinity to wild-type human partial length RAF1 (I330 to T640 residues) expressed in bacterial expression system assessed as residual binding level at 1 uM by Kinomescan method relative to control
[12] = biological target: Death-associated protein kinase 1 (Homo sapiens) (UniProt P53355); assay: Binding affinity to wild-type human partial length DAPK1 (M1 to F296 residues) expressed in bacterial expression system assessed as residual binding level at 1 uM by Kinomescan method relative to control
[13] = biological target: Cyclin-dependent kinase 13 (Homo sapiens) (UniProt Q14004); assay: Binding affinity to wild-type human partial length CDC2L5 (H675 to S1054 residues) expressed in mammalian expression system assessed as residual binding level at 1 uM by Kinomescan method relative to control
[14] = biological target: Rho-associated protein kinase 2 (Homo sapiens) (UniProt O75116); assay: Binding affinity to wild-type human partial length ROCK2 (M1 to T431 residues) expressed in mammalian expression system assessed as residual binding level at 1 uM by Kinomescan method relative to control
[15] = biological target: Receptor tyrosine-protein kinase erbB-3 (Homo sapiens) (UniProt P21860); assay: Binding affinity to wild-type human partial length ERBB3 (G684 to A987 residues) expressed in mammalian expression system assessed as residual binding level at 1 uM by Kinomescan method relative to control
[16] = biological target: Ribosomal protein S6 kinase alpha-5 (Homo sapiens) (UniProt O75582); assay: Binding affinity to wild-type human partial length C-terminal RPS6KA5 kinase domain 2 (V390 to T718 residues) expressed in bacterial expression system assessed as residual binding level at 1 uM by Kinomescan method relative to control
[17] = biological target: Serine/threonine-protein kinase 35 (Homo sapiens) (UniProt Q8TDR2); assay: Binding affinity to wild-type human partial length STK35 (G182 to A534 residues) expressed in bacterial expression system assessed as residual binding level at 1 uM by Kinomescan method relative to control
[18] = biological target: Phosphorylase b kinase gamma catalytic chain, liver/testis isoform (Homo sapiens) (UniProt P15735); assay: Binding affinity to wild-type human partial length PHKG2 (M1 to W300 residues) expressed in bacterial expression system assessed as residual binding level at 1 uM by Kinomescan method relative to control
[19] = biological target: Dual specificity tyrosine-phosphorylation-regulated kinase 2 (Homo sapiens) (UniProt Q92630); assay: Binding affinity to wild-type human full length DYRK2 (M1 to S528 residues) expressed in mammalian expression system assessed as residual binding level at 1 uM by Kinomescan method relative to control; procedure, shortened: as §1
[20] = biological target: Serine/threonine-protein kinase PLK2 (Homo sapiens) (UniProt Q9NYY3); assay: Binding affinity to wild-type human partial length PLK2 (H58 to F354 residues) expressed in mammalian expression system assessed as residual binding level at 1 uM by Kinomescan method relative to control
[21] = biological target: Phosphatidylinositol 4-phosphate 5-kinase type-1 alpha (Homo sapiens) (UniProt Q99755); assay: Binding affinity to wild-type human full length PIP5K1A (M1 to H562 residues) expressed in bacterial expression system assessed as residual binding level at 1 uM by Kinomescan method relative to control
Procedure, shortened: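 Active-site-directed competition binding panel (KinomeScan) covering 468 kinases. Test agent was screened at 1 μM. The read-out is the remaining kinase signal expressed relative to a DMSO control. Scores above 35%, taken as weak binding, were not reported.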

[22] = biological target: Serine/threonine-protein kinase 17B (Homo sapiens) (UniProt O94768); assay: Binding affinity to wild-type human full length DRAK2 (M1 to C372 residues) expressed in bacterial expression system assessed as residual binding level at 1 uM by Kinomescan method relative to control; procedure, shortened: as §1

Measured: Activity

Chain of Serine/threonine-protein kinase PLK2 (Homo sapiens) (Q9NYY3 whole entry, looked up, the tested form may be a part): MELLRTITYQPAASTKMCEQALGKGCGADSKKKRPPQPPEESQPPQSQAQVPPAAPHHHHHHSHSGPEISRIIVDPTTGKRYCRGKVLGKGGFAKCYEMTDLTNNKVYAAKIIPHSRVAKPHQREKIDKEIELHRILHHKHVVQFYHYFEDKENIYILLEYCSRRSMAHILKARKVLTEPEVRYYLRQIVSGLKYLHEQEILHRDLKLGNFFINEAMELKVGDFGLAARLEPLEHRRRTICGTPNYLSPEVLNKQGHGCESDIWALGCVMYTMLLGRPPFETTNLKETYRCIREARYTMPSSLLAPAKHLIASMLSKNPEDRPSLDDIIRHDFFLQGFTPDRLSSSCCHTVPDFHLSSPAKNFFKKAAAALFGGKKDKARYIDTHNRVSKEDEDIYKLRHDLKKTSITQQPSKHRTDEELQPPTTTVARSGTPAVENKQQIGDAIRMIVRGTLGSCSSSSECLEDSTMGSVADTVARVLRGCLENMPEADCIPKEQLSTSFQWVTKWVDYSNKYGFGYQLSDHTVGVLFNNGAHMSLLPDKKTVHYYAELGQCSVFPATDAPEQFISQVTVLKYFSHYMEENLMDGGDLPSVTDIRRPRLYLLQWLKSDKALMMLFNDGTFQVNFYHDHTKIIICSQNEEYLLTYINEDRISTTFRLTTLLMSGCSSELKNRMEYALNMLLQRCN
Chain of Epidermal growth factor receptor (Homo sapiens), P00533 [UNDEFINED MUTATION] (P00533 whole entry, looked up, stated change not applied): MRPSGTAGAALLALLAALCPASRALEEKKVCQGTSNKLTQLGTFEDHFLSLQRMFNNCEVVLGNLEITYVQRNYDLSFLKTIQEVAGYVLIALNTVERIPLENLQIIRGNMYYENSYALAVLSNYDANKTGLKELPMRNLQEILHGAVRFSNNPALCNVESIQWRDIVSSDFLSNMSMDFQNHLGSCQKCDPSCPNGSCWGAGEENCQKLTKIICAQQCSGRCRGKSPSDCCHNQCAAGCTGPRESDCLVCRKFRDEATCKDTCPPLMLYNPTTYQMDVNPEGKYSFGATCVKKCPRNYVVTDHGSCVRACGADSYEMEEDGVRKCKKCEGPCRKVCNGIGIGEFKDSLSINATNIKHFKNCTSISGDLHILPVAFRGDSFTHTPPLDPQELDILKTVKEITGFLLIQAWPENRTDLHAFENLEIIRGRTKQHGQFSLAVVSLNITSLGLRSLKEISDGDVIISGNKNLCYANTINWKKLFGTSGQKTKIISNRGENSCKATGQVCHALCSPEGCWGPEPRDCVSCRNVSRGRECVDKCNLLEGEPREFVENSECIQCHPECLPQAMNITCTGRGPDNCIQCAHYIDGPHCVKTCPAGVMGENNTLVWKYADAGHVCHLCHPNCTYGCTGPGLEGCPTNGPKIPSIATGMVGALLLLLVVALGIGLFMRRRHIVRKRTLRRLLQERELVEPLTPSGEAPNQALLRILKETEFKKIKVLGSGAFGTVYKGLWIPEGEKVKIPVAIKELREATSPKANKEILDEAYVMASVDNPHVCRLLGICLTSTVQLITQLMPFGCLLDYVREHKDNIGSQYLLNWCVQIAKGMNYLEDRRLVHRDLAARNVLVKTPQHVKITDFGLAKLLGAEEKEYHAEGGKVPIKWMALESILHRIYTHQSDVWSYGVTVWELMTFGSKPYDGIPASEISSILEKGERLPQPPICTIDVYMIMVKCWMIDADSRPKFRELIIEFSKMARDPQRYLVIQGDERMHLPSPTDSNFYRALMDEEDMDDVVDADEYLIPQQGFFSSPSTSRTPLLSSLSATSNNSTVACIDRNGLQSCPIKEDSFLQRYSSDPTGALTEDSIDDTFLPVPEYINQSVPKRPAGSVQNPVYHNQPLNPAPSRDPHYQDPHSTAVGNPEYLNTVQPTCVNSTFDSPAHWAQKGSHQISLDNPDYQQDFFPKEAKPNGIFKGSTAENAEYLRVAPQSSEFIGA
Chain of Serine/threonine-protein kinase 17B (Homo sapiens) (O94768 whole entry, the tested form may be a part): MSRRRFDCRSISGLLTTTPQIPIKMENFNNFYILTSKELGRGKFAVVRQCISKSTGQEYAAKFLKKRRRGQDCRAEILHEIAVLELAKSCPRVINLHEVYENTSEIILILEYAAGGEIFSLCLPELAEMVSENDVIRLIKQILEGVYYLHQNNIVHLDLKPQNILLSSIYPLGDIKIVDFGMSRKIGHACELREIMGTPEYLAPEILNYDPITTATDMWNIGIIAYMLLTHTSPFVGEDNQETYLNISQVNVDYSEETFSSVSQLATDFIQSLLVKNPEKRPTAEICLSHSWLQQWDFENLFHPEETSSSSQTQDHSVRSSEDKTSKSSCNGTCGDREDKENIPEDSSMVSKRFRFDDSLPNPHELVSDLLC
Chain of Serine/threonine-protein kinase 32A (Homo sapiens) (Q8WU08 whole entry, the tested form may be a part): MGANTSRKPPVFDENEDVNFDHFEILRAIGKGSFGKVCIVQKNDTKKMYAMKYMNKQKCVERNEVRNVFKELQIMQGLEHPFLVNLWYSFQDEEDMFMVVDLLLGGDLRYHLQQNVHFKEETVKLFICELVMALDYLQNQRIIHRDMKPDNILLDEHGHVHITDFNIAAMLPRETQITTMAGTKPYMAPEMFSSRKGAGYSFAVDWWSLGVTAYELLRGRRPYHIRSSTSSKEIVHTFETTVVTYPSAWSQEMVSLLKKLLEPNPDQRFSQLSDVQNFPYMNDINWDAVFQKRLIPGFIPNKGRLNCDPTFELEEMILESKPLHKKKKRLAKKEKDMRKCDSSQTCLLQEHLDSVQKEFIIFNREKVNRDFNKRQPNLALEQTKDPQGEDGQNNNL
Chain of Receptor tyrosine-protein kinase erbB-3 (Homo sapiens) (P21860 whole entry, the tested form may be a part): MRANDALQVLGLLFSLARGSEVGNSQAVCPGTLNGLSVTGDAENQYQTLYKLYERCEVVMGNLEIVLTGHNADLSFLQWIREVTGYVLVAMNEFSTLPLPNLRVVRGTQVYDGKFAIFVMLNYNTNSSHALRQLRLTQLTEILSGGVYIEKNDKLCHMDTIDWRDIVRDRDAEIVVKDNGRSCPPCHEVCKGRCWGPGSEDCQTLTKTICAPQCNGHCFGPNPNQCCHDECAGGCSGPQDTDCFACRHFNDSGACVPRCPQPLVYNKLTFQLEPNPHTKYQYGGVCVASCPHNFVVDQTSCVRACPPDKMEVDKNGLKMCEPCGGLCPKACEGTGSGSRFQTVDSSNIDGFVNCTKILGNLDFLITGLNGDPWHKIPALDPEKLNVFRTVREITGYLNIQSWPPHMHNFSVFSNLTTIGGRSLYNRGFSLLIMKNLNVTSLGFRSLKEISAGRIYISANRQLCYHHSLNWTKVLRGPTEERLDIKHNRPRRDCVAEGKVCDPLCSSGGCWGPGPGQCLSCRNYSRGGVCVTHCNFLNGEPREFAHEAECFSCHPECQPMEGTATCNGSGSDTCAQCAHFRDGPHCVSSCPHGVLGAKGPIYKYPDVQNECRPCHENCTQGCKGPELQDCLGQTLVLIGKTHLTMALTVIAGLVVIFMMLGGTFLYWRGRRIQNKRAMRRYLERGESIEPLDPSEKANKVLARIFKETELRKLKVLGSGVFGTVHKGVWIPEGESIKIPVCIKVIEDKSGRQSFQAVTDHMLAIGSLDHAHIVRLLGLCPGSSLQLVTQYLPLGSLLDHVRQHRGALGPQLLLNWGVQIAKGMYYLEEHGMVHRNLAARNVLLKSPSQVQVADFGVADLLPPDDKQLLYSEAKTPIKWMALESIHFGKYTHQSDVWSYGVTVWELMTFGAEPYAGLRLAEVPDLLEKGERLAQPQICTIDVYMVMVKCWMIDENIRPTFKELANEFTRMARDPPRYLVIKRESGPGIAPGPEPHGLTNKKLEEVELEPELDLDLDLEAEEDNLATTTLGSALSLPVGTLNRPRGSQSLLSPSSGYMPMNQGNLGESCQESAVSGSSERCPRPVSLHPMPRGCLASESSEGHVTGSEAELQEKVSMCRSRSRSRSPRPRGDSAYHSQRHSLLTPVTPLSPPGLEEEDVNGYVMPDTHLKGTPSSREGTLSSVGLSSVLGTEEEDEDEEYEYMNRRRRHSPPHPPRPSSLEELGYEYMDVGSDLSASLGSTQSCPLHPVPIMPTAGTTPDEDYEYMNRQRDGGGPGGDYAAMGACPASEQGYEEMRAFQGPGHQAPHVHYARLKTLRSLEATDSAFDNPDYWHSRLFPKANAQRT
Chain of Protein kinase C eta type (Homo sapiens) (P24723 whole entry, the tested form may be a part): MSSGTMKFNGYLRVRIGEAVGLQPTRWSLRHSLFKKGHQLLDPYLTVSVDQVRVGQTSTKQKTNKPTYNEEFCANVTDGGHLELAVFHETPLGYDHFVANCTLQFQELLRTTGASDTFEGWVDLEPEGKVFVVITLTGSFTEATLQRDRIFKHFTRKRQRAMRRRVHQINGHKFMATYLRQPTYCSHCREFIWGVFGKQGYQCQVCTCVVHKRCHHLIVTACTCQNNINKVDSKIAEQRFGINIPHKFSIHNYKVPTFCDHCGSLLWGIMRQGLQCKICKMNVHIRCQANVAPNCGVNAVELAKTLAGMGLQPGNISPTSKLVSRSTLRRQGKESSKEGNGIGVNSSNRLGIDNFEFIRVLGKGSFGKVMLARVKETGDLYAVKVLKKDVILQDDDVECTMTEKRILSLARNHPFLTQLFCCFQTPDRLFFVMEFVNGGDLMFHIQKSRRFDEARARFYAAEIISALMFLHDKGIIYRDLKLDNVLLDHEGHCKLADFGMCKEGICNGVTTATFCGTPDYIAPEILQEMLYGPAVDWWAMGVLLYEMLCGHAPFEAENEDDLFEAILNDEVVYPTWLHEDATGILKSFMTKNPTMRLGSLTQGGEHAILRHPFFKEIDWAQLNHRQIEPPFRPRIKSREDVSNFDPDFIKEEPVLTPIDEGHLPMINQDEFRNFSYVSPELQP

C=CC(=O)Nc1ccccc1Nc1nc(Nc2ccc(N3CCN(C)CC3)cc2)ncc1C(=O)Nc1c(C)cccc1Cl
89%: [15] | [19]
73%: [4]
0.7%: [3]
92%: [13]
83%: [2]
100%: all other assays above

Reference: ChEMBL document CHEMBL4354843, “Structure-Based Design of a Potent and Selective Covalent Inhibitor for SRC Kinase That Targets a P-Loop Cysteine” (J Med Chem, 2020)
